Measurements from ChEMBL document CHEMBL4024800, “α-Amino-β-carboxymuconate-ε-semialdehyde Decarboxylase (ACMSD) Inhibitors as Novel Modulators of De Novo Nicotinamide Adenine Dinucleotide (NAD+) Biosynthesis” (J Med Chem, 2018).
≈ marks a conversion by molar mass, not a printed value. Calls of active or inactive are those of the source. The rule behind the calls is not given here.

Experiments:
[1] = molecular target: 2-amino-3-carboxymuconate-6-semialdehyde decarboxylase (Homo sapiens, UniProt Q8TDX5); test: Inhibition of human ACMSD expressed in Pichia pastoris using ACMS as substrate by coupled spectrophotometric assay
2-amino-3-carboxymuconate-6-semialdehyde decarboxylase, sequence (Q8TDX5 whole entry): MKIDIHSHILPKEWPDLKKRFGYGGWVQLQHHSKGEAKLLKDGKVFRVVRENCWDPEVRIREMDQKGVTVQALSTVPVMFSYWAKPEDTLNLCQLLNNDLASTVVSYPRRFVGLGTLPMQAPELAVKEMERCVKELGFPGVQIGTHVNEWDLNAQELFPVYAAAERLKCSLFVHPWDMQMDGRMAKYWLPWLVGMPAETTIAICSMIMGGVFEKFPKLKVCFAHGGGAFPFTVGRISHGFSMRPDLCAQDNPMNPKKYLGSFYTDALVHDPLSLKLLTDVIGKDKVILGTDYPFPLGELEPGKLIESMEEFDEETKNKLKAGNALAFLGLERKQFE
How it was run: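 Recombinant enzyme purified from Pichia pastoris; ACMS substrate generated in a pre-assay mix from 10 μM 3-hydroxyanthranilic acid by Ralstonia metallidurans 3-hydroxyanthranilate 3,4-dioxygenase, formation monitored at 360 nm. Enzyme and compound then added together; activity from initial rate of absorbance decrease minus a no-enzyme control. Serial dilutions, 1.0% DMSO throughout. IC50 from concentration–response curves, mean ± SD of three independent experiments.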

[2] = Solubility of compound in PBS buffer at pH 7.4 after 24 hrs by UV/vis-spectroscopic analysis; format: physicochemical
How it was run: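 Compound in PBS pH 7.4 with 1% DMSO mixed, incubated 24 h and vacuum-filtered; filtrate read by UV/vis and relative solubility calculated from summed readings against a standard. Reported in mg/mL.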

[3] = molecular target: Cytochrome P450 3A4 (Homo sapiens, UniProt P08684); test: Inhibition of recombinant human CYP3A4 expressed in baculosomes expression system using fluorogenic-BOMCC as substrate by fluorescent homogeneous assay; format: ADME
Cytochrome P450 3A4, sequence (P08684 whole entry): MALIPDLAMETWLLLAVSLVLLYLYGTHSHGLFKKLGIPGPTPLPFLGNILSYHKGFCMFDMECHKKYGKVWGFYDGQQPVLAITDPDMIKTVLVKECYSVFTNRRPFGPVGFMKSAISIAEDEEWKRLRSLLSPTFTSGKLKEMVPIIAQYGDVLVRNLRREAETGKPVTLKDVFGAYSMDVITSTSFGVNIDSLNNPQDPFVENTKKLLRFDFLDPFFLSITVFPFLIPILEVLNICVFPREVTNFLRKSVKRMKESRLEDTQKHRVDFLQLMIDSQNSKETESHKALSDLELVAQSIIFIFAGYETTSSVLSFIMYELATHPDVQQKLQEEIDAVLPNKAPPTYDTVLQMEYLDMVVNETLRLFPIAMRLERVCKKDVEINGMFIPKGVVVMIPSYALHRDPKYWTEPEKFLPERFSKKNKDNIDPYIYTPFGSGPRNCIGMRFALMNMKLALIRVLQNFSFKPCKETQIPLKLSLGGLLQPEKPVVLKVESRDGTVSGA
How it was run: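 Recombinant CYP baculosomes with fluorogenic substrates, at concentrations below their Km; homogeneous fluorescence read-out, run in triplicate. IC50 classes: <1 μM potent, 1–10 μM moderate, >10 μM weak or none.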

[4] = molecular target: Voltage-gated inwardly rectifying potassium channel KCNH2 (Homo sapiens, UniProt Q12809); test: Displacement of red fluorescent channel ligand tracer from human ERG expressed in CHO cell membranes
Voltage-gated inwardly rectifying potassium channel KCNH2, sequence (Q12809 whole entry): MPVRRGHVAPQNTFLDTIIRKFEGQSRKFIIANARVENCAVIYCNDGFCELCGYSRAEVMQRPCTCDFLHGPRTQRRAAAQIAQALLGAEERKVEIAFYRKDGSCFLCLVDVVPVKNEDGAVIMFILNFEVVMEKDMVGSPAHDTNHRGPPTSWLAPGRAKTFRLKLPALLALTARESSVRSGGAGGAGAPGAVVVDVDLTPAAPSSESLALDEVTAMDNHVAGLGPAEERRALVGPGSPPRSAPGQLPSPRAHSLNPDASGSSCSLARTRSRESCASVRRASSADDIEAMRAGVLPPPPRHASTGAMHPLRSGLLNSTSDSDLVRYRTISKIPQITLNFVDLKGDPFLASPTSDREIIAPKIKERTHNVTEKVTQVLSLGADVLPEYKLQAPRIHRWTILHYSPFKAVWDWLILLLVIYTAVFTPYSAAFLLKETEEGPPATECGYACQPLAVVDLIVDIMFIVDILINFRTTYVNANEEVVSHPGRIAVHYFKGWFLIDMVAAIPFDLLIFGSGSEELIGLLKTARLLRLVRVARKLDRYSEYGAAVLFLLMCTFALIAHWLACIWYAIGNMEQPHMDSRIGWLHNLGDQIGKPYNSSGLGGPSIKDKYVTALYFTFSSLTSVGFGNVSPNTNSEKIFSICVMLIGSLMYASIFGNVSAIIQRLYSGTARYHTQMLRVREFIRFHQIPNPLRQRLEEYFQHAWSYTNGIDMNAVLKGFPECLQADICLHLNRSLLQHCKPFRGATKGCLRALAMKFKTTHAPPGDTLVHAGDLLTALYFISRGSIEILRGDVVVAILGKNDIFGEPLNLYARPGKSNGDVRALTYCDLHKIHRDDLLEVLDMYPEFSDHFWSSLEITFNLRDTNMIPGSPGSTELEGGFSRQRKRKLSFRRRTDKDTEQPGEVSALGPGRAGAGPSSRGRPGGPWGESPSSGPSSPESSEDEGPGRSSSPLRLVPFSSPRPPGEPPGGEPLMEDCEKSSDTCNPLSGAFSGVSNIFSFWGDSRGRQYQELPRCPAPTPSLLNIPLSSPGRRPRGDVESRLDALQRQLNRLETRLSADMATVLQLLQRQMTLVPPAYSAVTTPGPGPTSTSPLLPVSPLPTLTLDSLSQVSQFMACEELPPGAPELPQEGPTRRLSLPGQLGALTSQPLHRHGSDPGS
How it was run: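 Fluorescence polarisation kit: membranes from CHO cells stably expressing hERG, with a red fluorescent high-affinity tracer; competitors detected by tracer displacement, seen as lowered polarisation. Final DMSO 1%; E-4031 reference.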

[5] = molecular target: T1, Nuclear receptor subfamily 1 group I member 2 (Homo sapiens, UniProt O75469); test: Activity at PXR (unknown origin)
T1 sequence (O75469 whole entry): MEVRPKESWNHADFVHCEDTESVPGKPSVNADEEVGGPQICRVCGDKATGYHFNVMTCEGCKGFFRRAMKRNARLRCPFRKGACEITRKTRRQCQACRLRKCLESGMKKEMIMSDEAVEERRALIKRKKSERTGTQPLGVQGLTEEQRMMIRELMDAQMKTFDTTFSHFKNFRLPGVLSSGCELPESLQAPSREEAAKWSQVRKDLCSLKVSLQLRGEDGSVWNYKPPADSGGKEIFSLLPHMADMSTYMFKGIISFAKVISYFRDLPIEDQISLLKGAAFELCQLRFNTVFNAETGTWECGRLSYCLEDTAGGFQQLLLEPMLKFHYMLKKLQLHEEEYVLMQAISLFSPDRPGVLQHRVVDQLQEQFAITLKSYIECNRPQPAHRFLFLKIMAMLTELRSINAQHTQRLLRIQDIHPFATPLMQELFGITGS
How it was run: (§1)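 Eight-point serial dilutions tested in an in-house AlphaScreen-based nuclear receptor panel; activity derived from nonlinear regression curves.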

[6] = molecular target: T2, Vitamin D3 receptor (Homo sapiens) (UniProt P11473); test: Activity at VDR (unknown origin); how it was run: as §1
T2 sequence (whole entry): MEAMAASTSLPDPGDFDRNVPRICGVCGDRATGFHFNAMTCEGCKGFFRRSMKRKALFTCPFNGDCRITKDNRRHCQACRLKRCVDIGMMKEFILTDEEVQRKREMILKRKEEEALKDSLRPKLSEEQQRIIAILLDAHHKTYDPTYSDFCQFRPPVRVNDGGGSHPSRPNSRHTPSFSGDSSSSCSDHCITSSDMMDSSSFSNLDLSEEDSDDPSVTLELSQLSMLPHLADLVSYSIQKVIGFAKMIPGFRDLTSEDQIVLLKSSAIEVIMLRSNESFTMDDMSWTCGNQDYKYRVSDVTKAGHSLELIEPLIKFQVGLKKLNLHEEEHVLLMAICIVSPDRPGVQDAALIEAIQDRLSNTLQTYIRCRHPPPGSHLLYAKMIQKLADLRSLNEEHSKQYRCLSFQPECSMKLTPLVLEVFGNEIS

[7] = molecular target: T3, Glucocorticoid receptor (Homo sapiens) (UniProt P04150); test: Activity at GR (unknown origin); how it was run: as §1
T3 sequence (whole entry): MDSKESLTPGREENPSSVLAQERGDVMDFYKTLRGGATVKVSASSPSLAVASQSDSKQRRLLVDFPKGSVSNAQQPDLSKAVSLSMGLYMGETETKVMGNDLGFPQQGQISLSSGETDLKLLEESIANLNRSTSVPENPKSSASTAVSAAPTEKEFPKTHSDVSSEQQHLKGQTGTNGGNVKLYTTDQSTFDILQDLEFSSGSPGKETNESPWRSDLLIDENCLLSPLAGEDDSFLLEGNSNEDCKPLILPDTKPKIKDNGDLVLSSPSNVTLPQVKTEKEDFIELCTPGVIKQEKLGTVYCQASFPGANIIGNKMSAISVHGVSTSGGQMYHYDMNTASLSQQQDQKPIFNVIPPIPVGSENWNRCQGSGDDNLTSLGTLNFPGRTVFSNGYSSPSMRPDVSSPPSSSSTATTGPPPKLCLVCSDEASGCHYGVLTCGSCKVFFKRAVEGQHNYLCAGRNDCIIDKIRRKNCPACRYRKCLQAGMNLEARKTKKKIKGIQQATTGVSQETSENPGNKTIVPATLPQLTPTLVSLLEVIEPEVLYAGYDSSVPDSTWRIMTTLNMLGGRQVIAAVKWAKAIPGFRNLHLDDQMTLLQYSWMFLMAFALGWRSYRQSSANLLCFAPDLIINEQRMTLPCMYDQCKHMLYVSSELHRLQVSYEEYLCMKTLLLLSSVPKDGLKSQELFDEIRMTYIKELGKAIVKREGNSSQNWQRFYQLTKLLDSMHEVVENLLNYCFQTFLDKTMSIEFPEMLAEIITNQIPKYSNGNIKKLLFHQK

[8] = species on record: Homo sapiens; test: Activity at TR (unknown origin); how it was run: as §1
[9] = AUClast in CD1 mouse at 0.5 mg/kg, iv measured up to 24 hrs post dose; format: ADME, organism-based; parameters: dose 0.5 mg/kg, time < 24 hr, route intravenous; conditions: in vivo
How it was run: (§2)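 Mice given 0.5 mg/kg IV in saline containing 5% (v/v) DMSO and 20% (v/v) PEG400; blood pharmacokinetic parameters reported as means.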

[10] = Clearance in CD1 mouse at 0.5 mg/kg, iv measured up to 24 hrs post dose; format: ADME, organism-based; conditions: in vivo; how it was run: as §2
[11] = Half life in CD1 mouse at 0.5 mg/kg, iv measured up to 24 hrs post dose; format: ADME, organism-based; conditions: in vivo; how it was run: as §2
[12] = Cmax in CD1 mouse at 5 mg/kg, po measured up to 8 hrs after dose; format: ADME, organism-based; parameters: dose 5 mg/kg, route oral; conditions: in vivo
How it was run: (§3)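 Mice dosed orally at 5 mg/kg in 0.5% (w/v) HPMC in water with 5% (v/v) DMSO; blood, liver and kidney concentrations followed to 8 h. AUC0–8h given in h·ng/mL; parameters reported as means.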

[13] = AUClast in mouse liver at 5 mg/kg, po measured up to 8 hrs post dose; format: ADME, organism-based; parameters: dose 5 mg/kg, time < 8 hr, route oral; how it was run: as §3
[14] = AUClast in mouse kidney at 5 mg/kg, po measured up to 8 hrs post dose; format: ADME, organism-based; parameters: time < 8 hr, dose 5 mg/kg, route oral; how it was run: as §3
[15] = Ratio of AUClast in mouse liver to blood at 5 mg/kg, po measured up to 8 hrs post dose
[16] = Drug uptake in mouse central nervous system at 5 mg/kg, po; format: ADME, organism-based; conditions: in vivo

IC50 [1]: 13 nM
solubility at 24 h [2]: 800 µg/mL (≈ 2090 µM)
IC50 [3]: > 10000 nM
Activity [5]: Not Active
Activity [6]: inactive
Activity [7]: inactive
Activity [8]: inactive
AUC(0-t) at 24 h [9]: 10700 ng·h/mL
clearance [10]: 0.78 mL/min/kg
half-life [11]: 5.33 h
Cmax [12]: 2570 ng/mL
AUC(0-t) at 8 h [13]: 19200 ng·h/mL
AUC(0-t) at 8 h [14]: 36600 ng·h/mL
Kp at 8 h [15]: 1.5
Drug uptake [16]: Not Active
Structure (SMILES): N#Cc1c(-c2cccs2)nc(SCc2cccc(CC(=O)O)c2)[nH]c1=O
inhibition (INH) [4]: Not Active
